Results of several laboratories.
Compare with care: the assays were run in different laboratories.
Read-out: cell growth or viability

CC(C)(C)c1cnc(CSc2cnc(NC(=O)C3CCN(CCCCSc4cccc5c4C(=O)N(C4CCC(=O)NC4=O)C5=O)CC3)s2)o1 (stereo not drawn)  viability (HH; CCK-8; 1 nM): 100%
CC(=NNC(=O)COc1ccc2c(C)c(Cc3ccccc3)c(=O)oc2c1C)c1ccc(Br)cc1  viability (HepG2; MTT; 100 µg/mL): 34.7%
CC(=O)c1nn(-c2ccccc2Cl)/c(=N/N=C(\C)c2ccc(NC(=O)c3ccccc3)cc2)s1  viability (HepG2; MTT; 5 µM): 6.09%
CC(=NNC(=O)c1cccnc1)c1ccc(Nc2nnc(-c3ccc(Cl)cc3)c3ccccc23)cc1  viability (HepG2; MTT; 2.5 µM, 24 h): 6.93%
CC(=O)Nc1ccc(/C(C)=N/N=c2\sc(C(C)=O)nn2-c2ccc(C)cc2)cc1  viability (HepG2; MTT; 0.312 µM): 100%
CC(=NNC(=O)c1ccccc1Br)c1ccc(Nc2nnc(-c3ccc(Cl)cc3)c3ccccc23)cc1  viability (HepG2; MTT; 0.625 µM, 24 h): 21.2%
CC(C)(C)c1cnc(CSc2cnc(NC(=O)C3CCN(CCCCCSc4cccc5c4CN(C4CCC(=O)NC4=O)C5=O)CC3)s2)o1 (stereo not drawn)  viability (HH; CCK-8; 0.25 µM): 0%
O=C(C=Cc1ccccc1)Nc1ccc(Oc2nnc(-c3ccc(Cl)cc3)c3ccccc23)cc1  viability (HepG2; MTT; 5 µM, 24 h): 2.49%
CC(C)(C)c1cnc(CSc2cnc(NC(=O)C3CCN(C(=O)COCCOCCSc4cccc5c4C(=O)N(C4CCC(=O)NC4=O)C5=O)CC3)s2)o1 (stereo not drawn)  viability (HH; CCK-8; 0.5 µM): 13.5%
